# The source made the active and inactive calls. The rule behind the calls is not given here.
# Assays:
# Candida tropicalis [1] = experiment: microbe, parasite or virus in culture; type: functional; conditions: 5008, time 48 hrs
# Candida tropicalis [2] = experiment: microbe, parasite or virus in culture; type: functional; conditions: 3890, time 48 hrs
# Cryptococcus neoformans [3] = experiment: microbe, parasite or virus in culture; type: functional; conditions: H99, time 72 hrs
# Candida albicans [4] = experiment: Antifungal activity against fluconazole-sensitive Candida albicans SC5314 assessed as inhibition of fungal growth; type: functional
# Candida albicans [5] = experiment: microbe, parasite or virus in culture; type: functional; conditions: 0304103
# Candida albicans [6] = experiment: Antifungal activity against fluconazole-sensitive Candida albicans 9770 assessed as inhibition of fungal growth; type: functional
# HUVEC = experiment: Cytotoxicity against human HUVEC assessed as reduction in cell viability; type: cell-based
# Candida tropicalis [7] = experiment: Antifungal activity against fluconazole-resistant Candida tropicalis 5008 assessed as inhibition of cell proliferation at 8 ug/ml measured for 48 hrs by time growth curve assay; type: functional, organism-based; conditions: dose 8.0 µg/ml
# Procedure, shortened: (§1)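 Exponential-phase cells from YEPD resuspended in 3 mL fresh RPMI 1640 at 1 × 10⁵ cells/mL (C. tropicalis 5008) or 1 × 10⁶ cells/mL (C. neoformans H99). Compound at several concentrations; cultures shaken at 240 rpm, 30 °C. Growth read as OD₆₃₀ at 0, 6, 12, 24, 36 and 48 h. Done in triplicate.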
# Cryptococcus neoformans [8] = experiment: Antifungal activity against fluconazole-sensitive Cryptococcus neoformans H99 assessed as inhibition of cell proliferation at 2 to 8 ug/ml measured for 48 hrs by time growth curve assay; type: functional, organism-based; conditions: dose 2-8 µg/ml
# Procedure, shortened: as §1
# Candida tropicalis [9] = experiment: Inhibition of biofilm formation in Candida tropicalis 5008 at 64 ug/ml incubated for 24 hrs by XTT reduction assay; type: functional
# Procedure, shortened: (§2)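 C. tropicalis 5008 or C. neoformans H99 from exponential YEPD culture diluted in RPMI 1640 to 1 × 10⁶ CFU/mL. Adhesion at 37 °C for 1.5 h. Results given as percent inhibition versus untreated wells. Three independent experiments, mean ± SD, t-test.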
# Cryptococcus neoformans [10] = experiment: Inhibition of biofilm formation in Cryptococcus neoformans H99 at 64 ug/ml incubated for 24 hrs by XTT reduction assay; type: functional
# Procedure, shortened: as §2
# Cryptococcus neoformans [11] = experiment: Inhibition of capsule formation in Cryptococcus neoformans H99 assessed as reduction in capsule size at 40 to 50 ug/ml incubated for 24 hrs by laser scanning confocal microscopic analysis; type: functional; conditions: dose 40-50 µg/ml
# Procedure, shortened: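 Exponential C. neoformans H99 resuspended in PBS at 1 × 10⁷ cells/mL. Cells cultured in DMEM with FBS and compound at 37 °C under 10% CO₂ for 24 h, with an untreated control. Stained with India ink and imaged by laser scanning confocal microscopy at 63×, 10 random fields. Whole-cell and cell-body diameters measured to derive capsule size.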
# Cryptococcus neoformans [12] = experiment: Downregulation of CAP10 gene expression in Cryptococcus neoformans H99 at 2 ug/ml measured after 24 hrs by qRT-PCR analysis; type: functional; conditions: dose 2.0 µg/ml
# Procedure, shortened: (§3)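 Exponential-phase C. neoformans H99 inoculated into 50 mL YPD with compound. Incubated 35 °C for 24 h, then cultures ground in liquid nitrogen for RNA isolation. Transcript levels of capsule-associated genes quantified by RT-qPCR. Three independent experiments, mean ± SD, t-test.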
# Cryptococcus neoformans [13] = experiment: Downregulation of CAP59 gene expression in Cryptococcus neoformans H99 at 2 ug/ml measured after 24 hrs by qRT-PCR analysis; type: functional; conditions: dose 2.0 µg/ml
# Procedure, shortened: as §3
# Candida tropicalis [14] = experiment: Inhibition of CYP51 in Candida tropicalis 5008 assessed as obtusifoliol level at 4 ug/ml by GC-MS analysis; parameters: scale not given: the % may be the effect or the level left; conditions: dose 4.0 µg/ml
# Candida tropicalis [15] = experiment: Inhibition of CYP51 in Candida tropicalis 5008 assessed as eburicol level at 4 ug/ml by GC-MS analysis; parameters: scale not given: the % may be the effect or the level left; conditions: dose 4.0 µg/ml
# Cryptococcus neoformans [16] = experiment: Inhibition of CYP51 in Cryptococcus neoformans H99 assessed as ergosterol level at 4 ug/ml by GC-MS analysis (reference value: 60.18%); parameters: scale not given: the % may be the effect or the level left; conditions: dose 4.0 µg/ml
# Cryptococcus neoformans [17] = experiment: Inhibition of CYP51 in Cryptococcus neoformans H99 assessed as eburicol level at 4 ug/ml by GC-MS analysis (reference value: 39.82%); parameters: scale not given: the % may be the effect or the level left; conditions: dose 4.0 µg/ml
# [18] = Inhibition of HDAC in Candida tropicalis 5008 using Boc-Lys(Ac)-AMC as substrate preincubated with protoplast for 12 hrs followed by incubation with substrate for 6 hrs by fluorimetric assay
# Procedure, shortened: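 Whole-cell assay on C. tropicalis 5008, 100 mg wet weight of exponential-phase cells. Cell wall removed with snailase to give protoplasts, which were dispersed in PBS. Protoplasts incubated with compound at 35 °C for 12 h. Boc-Lys(Ac)-AMC then added to a final 30 µM and incubated 37 °C for 6 h. Stop solution added, 37 °C for 2 h. Fluorescence read at Ex 360/Em 460 nm and converted to HDAC inhibition rate.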
# Cryptococcus neoformans [19] = experiment: Downregulation of HOS1 mRNA expression in Cryptococcus neoformans H99 at 2 ug/ml measured after 24 hrs by qRT-PCR analysis; type: functional; conditions: dose 2.0 µg/ml
# Procedure, shortened: (§4)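 Exponentially growing C. neoformans H99 inoculated into 50 mL YPD with compound and incubated 35 °C for 24 h. Cells ground in liquid nitrogen before total RNA isolation, then reverse transcription and real-time RT-qPCR. Means ± SD of three independent assays.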
# Cryptococcus neoformans [20] = experiment: Downregulation of HOS2 mRNA expression in Cryptococcus neoformans H99 at 2 ug/ml measured after 24 hrs by qRT-PCR analysis; type: functional; conditions: dose 2.0 µg/ml
# Procedure, shortened: as §4
# Cryptococcus neoformans [21] = experiment: Downregulation of CLR62 mRNA expression in Cryptococcus neoformans H99 at 2 ug/ml measured after 24 hrs by qRT-PCR analysis; type: functional; conditions: dose 2.0 µg/ml
# Procedure, shortened: as §4
# Cryptococcus neoformans [22] = experiment: Downregulation of HOS3 mRNA expression in Cryptococcus neoformans H99 at 2 ug/ml measured after 24 hrs by qRT-PCR analysis; type: functional; conditions: dose 2.0 µg/ml
# Procedure, shortened: as §4
# Candida tropicalis [23] = experiment: Antifungal activity against Candida tropicalis 5008 infected in ICR mouse model assessed as reduction in fungal burden in kidney at 20 mg/kg, po administered once a day for 5 days; type: functional; conditions: time 5 day
# Procedure, shortened: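 ICR mice given cyclophosphamide 100 mg/kg ip 24 h before infection, then infected iv with 1 × 10⁵ CFU C. tropicalis 5008 on day 0. Treatment started 24 h post infection: oral dosing once daily for 5 consecutive days, with saline and fluconazole control groups. Mice euthanized day 6. Kidney homogenates plated on SDA at 35 °C for 48 h and colonies counted for fungal burden. ANOVA between groups.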
# Cryptococcus neoformans [24] = experiment: Downregulation of CAP64 gene expression in Cryptococcus neoformans H99 at 2 ug/ml measured after 24 hrs by qRT-PCR analysis; type: functional; conditions: dose 2.0 µg/ml
# Procedure, shortened: as §4
# Candida tropicalis [25] = experiment: Antifungal activity against Candida tropicalis 5008 assessed as inhibition of fungal filamentation by measuring reduction in hyphae formation at 1 ug/ml incubated for 7 hrs by cell inverted imaging microscopic analysis; type: functional, organism-based; conditions: dose 1.0 µg/ml
# Procedure, shortened: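 C. tropicalis 5008 from exponential YEPD culture diluted in spider medium to 1 × 10⁵ CFU/mL. Compound added at several concentrations, with fluconazole as positive drug. Incubated 37 °C for 7 h, then morphology compared with the no-drug group by live-cell inverted microscopy.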
compound,measurement,setting,value
O=C(CCCCCCCOc1ccc(CN2CCN(CC(O)(Cn3cncn3)c3ccc(F)cc3F)CC2)cc1)NO (stereo unspecified),MIC80,Candida tropicalis [1],0.5 µg/mL
same,MIC80,Candida tropicalis [2],0.5 µg/mL
same,MIC80,Cryptococcus neoformans [3],0.5 µg/mL
same,MIC80,Candida albicans [4],8 µg/mL
same,MIC80,Candida albicans [5],8 µg/mL
same,MIC80,Candida albicans [6],16 µg/mL
same,IC50,HUVEC,5.9 µg/mL
same,Activity,Candida tropicalis [7],Active
same,Activity,Cryptococcus neoformans [8],Active
same,inhibition at 64 µg/mL,Candida tropicalis [9],100%
same,inhibition at 64 µg/mL,Cryptococcus neoformans [10],70%
same,inhibition,Cryptococcus neoformans [11],Active
same,inhibition,Cryptococcus neoformans [12],Active
same,inhibition,Cryptococcus neoformans [13],inactive
same,Activity,Candida tropicalis [14],16%
same,Activity,Candida tropicalis [15],69.3%
same,Activity,Cryptococcus neoformans [16],19.1%
same,Activity,Cryptococcus neoformans [17],71.3%
same,IC50,[18],2.38 µM
same,inhibition,Cryptococcus neoformans [19],Active
same,inhibition,Cryptococcus neoformans [20],Active
same,inhibition,Cryptococcus neoformans [21],Active
same,inhibition,Cryptococcus neoformans [22],Active
same,log(activity),Candida tropicalis [23],0.7
same,inhibition,Cryptococcus neoformans [24],inactive
same,Activity,Candida tropicalis [25],Active

# Source: ChEMBL document CHEMBL4842325, “Lanosterol 14α-demethylase (CYP51)/histone deacetylase (HDAC) dual inhibitors for treatment of Candida tropicalis and Cryptococcus neoformans infections” (Eur J Med Chem, 2021)
